# Source: ChEMBL document CHEMBL2010801, “Semisynthesis and antimicrobial activity of novel guttiferone-A derivatives” (Bioorg Med Chem, 2012)
# Activity calls are given as the source filed them. No cut-off for these calls is given here.
# How the values were obtained:
# [1] = system: Salmonella typhimurium; experiment: Antimicrobial activity against Salmonella typhimurium ATCC 14028 after 24 hrs by broth microdilution method; assay type: functional; details: for MIC100: Salmonella enterica subsp. enterica serovar Typhimurium; for MIC50: Salmonella enterica, ATCC 14028, 24 h
# Summary of the method: (§1)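 Microplate broth microdilution with a serial dilution series of compounds, using chloramphenicol as the antibacterial control. Bacterial plates were incubated at 35 °C for 24 h.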
# [2] = system: Staphylococcus aureus; experiment: Antimicrobial activity against Staphylococcus aureus ATCC 6538 after 24 hrs by broth microdilution method; assay type: functional; details: for MIC50: ATCC 6538, 24 h; summary of the method: as §1
# [3] = system: Candida albicans; experiment: Antifungal activity against Candida albicans ATCC 09548 after 24 hrs by broth microdilution method; assay type: functional
# Summary of the method: (§2)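 Broth microdilution in microplates with a serial dilution series of compounds. Amphotericin B served as the fungicidal control and fluconazole as the fungistatic control. Yeast plates were incubated at 37 °C for 24 h.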
# [4] = system: Candida parapsilosis; experiment: Antifungal activity against Candida parapsilosis ATCC 69548 after 24 hrs by broth microdilution method; assay type: functional; summary of the method: as §2
# [5] = system: Escherichia coli; experiment: Antimicrobial activity against Escherichia coli ATCC 25922 after 24 hrs by broth microdilution method; assay type: functional; details: for MIC50: ATCC 25922, 24 h; summary of the method: as §1
# [6] = Cytotoxicity against human PBMC after 48 hrs by MTT assay; assay type: cell-based; details: PBMC (peripheral blood mononuclear cells)
# Summary of the method: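 Normal human PBMC from healthy volunteers were isolated by Ficoll-Hypaque density gradient and seeded at 2.4 × 10⁶ cells/mL. Compounds were added at 100 to 0.06 and cells held 48 h at 37 °C, 5% CO₂. MTT was then added for 4 h, formazan dissolved in DMSO and A560 read. Untreated cells were taken as 100% viability. CC50 was obtained by linear regression.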
# [7] = system: Nannizzia gypsea; experiment: Antifungal activity against Microsporum gypseum after 48 hrs by broth microdilution method; assay type: functional
# Summary of the method: (§3)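 Broth microdilution against filamentous fungi with serially diluted compounds. Amphotericin B (fungicidal) and fluconazole (fungistatic) were run as controls. Plates were incubated at 30 °C for 48 h.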
# [8] = system: Pseudomonas aeruginosa; experiment: Antimicrobial activity against Pseudomonas aeruginosa ATCC 9027 after 24 hrs by broth microdilution method; assay type: functional; summary of the method: as §1
# [9] = system: Candida tropicalis; experiment: Antifungal activity against Candida tropicalis ATCC 750 after 24 hrs by broth microdilution method; assay type: functional; summary of the method: as §2
# [10] = system: Nakaseomyces glabratus; experiment: Antifungal activity against Candida glabrata ATCC 90030 after 24 hrs by broth microdilution method; assay type: functional; summary of the method: as §2
# [11] = system: Staphylococcus epidermidis; experiment: Antimicrobial activity against Staphylococcus epidermidis ATCC 12228 after 24 hrs by broth microdilution method; assay type: functional; summary of the method: as §1
# [12] = system: Proteus mirabilis; experiment: Antimicrobial activity against Proteus mirabilis ATCC 25933 after 24 hrs by broth microdilution method; assay type: functional; summary of the method: as §1
# [13] = system: Pichia kudriavzevii; experiment: Antifungal activity against Candida krusei ATCC 6258 after 24 hrs by broth microdilution method; assay type: functional; summary of the method: as §2
# [14] = system: Cryptococcus neoformans; experiment: Antifungal activity against Cryptococcus neoformans ATCC 90012 after 24 hrs by broth microdilution method; assay type: functional; details: for MIC: read-out: MIC100; summary of the method: as §2
# [15] = system: Trichophyton tonsurans; experiment: Antifungal activity against Trichophyton tonsurans after 48 hrs by broth microdilution method; assay type: functional; details: for MIC: read-out: MIC100; summary of the method: as §3
# [16] = system: Bacillus cereus; experiment: Antimicrobial activity against Bacillus cereus ATCC 11778 after 24 hrs by broth microdilution method; assay type: functional; details: for MIC50 / MIC: ATCC 11778, 24 h; for MIC: read-out: MIC100; summary of the method: as §1
Structure (SMILES),MIC100 [1],MIC50 ([1]; read-out: MIC50) [µM],MIC50 [3],MIC100 [3],MIC100 [4],MIC100 [5],MIC50 [5] [µM],CC50 at 48 h [6] [µM],MIC100 [8],MIC50 [9],MIC100 [9],MIC100 [10],MIC50 [11],MIC100 [11],MIC100 [12],MIC50 [15],MIC50 [4],MIC50 [7],MIC50 [10],MIC50 [13],further results
CC(C)=CCC[C@]1(C)[C@@H](CC=C(C)C)C[C@@]2(CC=C(C)C)C(=O)C(C(=O)c3ccc(OC(=O)OC(C)(C)C)c(O)c3)=C(O)[C@]1(CC=C(C)C)C2=O,inactive,57,inactive,inactive,inactive,inactive,555,> 142,inactive,inactive,inactive,inactive,inactive,inactive,inactive,55 µM,,,,,"MIC50 [2]: 18 µM; MIC ([7]; read-out: MIC100): 28.4 µM; MIC50 ([8]; ATCC 9027, 24 h): 58.2 µM; MIC50 ([10]; ATCC 90030, 24 h): 56.9 µM; MIC50 [12]: inactive; MIC50 ([13]; ATCC 6258, 24 h): 56.9 µM; MIC50 ([14]; ATCC 90012, 24 h, read-out: MIC50): 555 µM; MIC ([14]; ATCC 90012, 24 h): 1.82 µM; MIC [15]: 1820 µM; MIC50 [16]: 1800 µM; MIC [16]: 28.4 µM"
CC(C)=CCC[C@]1(C)[C@@H](CC=C(C)C)C[C@@]2(CC=C(C)C)C(=O)C(C(=O)c3ccc(OC(=O)c4ccc(Cl)cc4)c(OC(=O)c4ccc(Cl)cc4)c3)=C(O)[C@]1(CC=C(C)C)C2=O,inactive,44,inactive,inactive,inactive,inactive,44,> 114,inactive,inactive,inactive,inactive,inactive,inactive,inactive,inactive,inactive,inactive,inactive,inactive,"MIC100 [2]: inactive; MIC50 ([2]; read-out: MIC50): 177 µM; MIC100 [7]: inactive; MIC50 [8]: inactive; MIC100 [13]: inactive; MIC100 [14]: inactive; MIC50 ([14]; ATCC 90012, 24 h): 45.5 µM; MIC100 [15]: inactive; MIC50 [16]: 354 µM; MIC [16]: 45.5 µM"
C[C@@H]1[C@H](O)[C@@H](C)/C=C/C=C/C=C/C=C/C=C/C=C/C=C/[C@H](O[C@@H]2O[C@H](C)[C@@H](O)[C@H](N)[C@@H]2O)C[C@@H]2O[C@](O)(C[C@@H](O)C[C@@H](O)[C@H](O)CC[C@@H](O)C[C@@H](O)CC(=O)O[C@H]1C)C[C@H](O)[C@H]2C(=O)O [AMPHOTERICIN B],,,,,,,,,,inactive,,,,,,inactive,inactive,inactive,inactive,inactive,"MIC ([3]; ATCC 09548, 24 h, read-out: MIC100): 0.54 µM; MIC ([4]; Lodderomyces parapsilosis, ATCC 69548, 24 h, read-out: MIC100): 0.54 µM; MIC ([9]; ATCC 750, 24 h, read-out: MIC100): 1.08 µM; MIC ([10]; ATCC 90030, 24 h, read-out: MIC100): 0.54 µM; MIC ([13]; ATCC 6258, 24 h, read-out: MIC100): 1.08 µM; MIC50 [14]: inactive; MIC ([14]; ATCC 90012, 24 h): 1.08 µM; MIC [15]: 540 µM"
CC(C)=CCC[C@]1(C)[C@@H](CC=C(C)C)C[C@@]2(CC=C(C)C)C(=O)C(C(=O)c3ccc(OC(=O)c4ccccc4)c(OC(=O)c4ccccc4)c3)=C(O)[C@]1(CC=C(C)C)C2=O,inactive,,inactive,inactive,inactive,inactive,48,> 123,inactive,inactive,inactive,inactive,inactive,inactive,inactive,inactive,inactive,inactive,inactive,inactive,"MIC50 [1]: 49.3 µM; MIC100 [2]: inactive; MIC50 ([2]; read-out: MIC50): 1540 µM; MIC100 [7]: inactive; MIC50 [12]: inactive; MIC100 [13]: inactive; MIC100 [14]: inactive; MIC50 ([14]; ATCC 90012, 24 h): 49.3 µM; MIC100 [15]: inactive; MIC100 [16]: inactive"
